The values below come from ChEMBL document CHEMBL5154854, “Identification of a Vitamin-D Receptor Antagonist, MeTC7, which Inhibits the Growth of Xenograft and Transgenic Tumors In Vivo” (J Med Chem, 2022).

The source made the active and inactive calls. No cut-off for these calls is given here.

For data set [1], the system named is IGROV-1. The experiment in a line: Cytotoxicity against human IGROV-1 cells assessed as reduction in cell viability incubated for 24 hrs by MTS assay. The class given is functional, cell-based. The note with it: dose 0.25-1.25 µM, DDE = dose-dependent effect. The essentials: (§1)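 Ovarian lines seeded 5,000 cells/well, attached overnight, treated 24 h in complete medium (DMSO ≤0.2%); MTS reagent 1:10 in fresh RPMI 2–4 h, absorbance 490 nm; triplicate, % of DMSO-treated cells.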
On the technique in general: Formazan colour is commonly taken as a measure of viable cells.

The nature of data set [2]: Toxicity in NSG mouse xenografted with human ES2 cells assessed as body weight change at 10 mg/kg, ip measured upto 30 days. The class given is organism-based. The conditions noted are these: in vivo, 720 h, time < 30 day.
Data set [3] has as its system ES-2. The experiment in a line: Anti-tumor activity against human ES2 cells xenografted in NSG mouse assessed as reduction in tumor volume at 10 mg/kg, ip measured upto 30 days. The class given is functional, organism-based. The note with it: time <= 30.0 day. The essentials:
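NSG mice, 6–8 weeks, injected subcutaneously in right flank with ES2 (250,000) or SH-SY5Y/BE(2)C (1 million) cells in cold matrigel/serum-free RPMI 1:1. Once palpable, 10 mg/kg IP M–F vs vehicle; volume (length × width2)[…]; BE(2)C and ES2 monitored alternate days; endpoint 2000 mm3; % change in volume, t-test.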
Background: Xenograft models place foreign cells or tissue in a host animal.

Data set [4] deals with HEK-293T. The experiment in a line: Cytotoxicity against HEK-293T cells assessed as inhibition of cell proliferation upto 100 uM incubated for 18 hrs by MTS assay. The conditions noted are these: human. It is filed as toxicity, cell-based.
The test system of data set [5] is SH-EP1. Description: Cytotoxicity against human SH-EP1 cells assessed as reduction in cell viability incubated for 48 hrs by MTS assay. It is filed as functional, cell-based. The conditions noted are these: dose 0.1-10 µM, DDE = dose-dependent effect. An outline of the steps: (§2)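 Neuroblastoma lines seeded 5,000 cells/well, attached overnight, treated 48 h in complete medium (DMSO ≤0.2%); MTS reagent 1:10 in fresh RPMI 2–4 h, absorbance 490 nm.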

Data set [6] deals with T1, Vitamin D3 receptor (Homo sapiens) (UniProt P11473).
T1 sequence (whole entry): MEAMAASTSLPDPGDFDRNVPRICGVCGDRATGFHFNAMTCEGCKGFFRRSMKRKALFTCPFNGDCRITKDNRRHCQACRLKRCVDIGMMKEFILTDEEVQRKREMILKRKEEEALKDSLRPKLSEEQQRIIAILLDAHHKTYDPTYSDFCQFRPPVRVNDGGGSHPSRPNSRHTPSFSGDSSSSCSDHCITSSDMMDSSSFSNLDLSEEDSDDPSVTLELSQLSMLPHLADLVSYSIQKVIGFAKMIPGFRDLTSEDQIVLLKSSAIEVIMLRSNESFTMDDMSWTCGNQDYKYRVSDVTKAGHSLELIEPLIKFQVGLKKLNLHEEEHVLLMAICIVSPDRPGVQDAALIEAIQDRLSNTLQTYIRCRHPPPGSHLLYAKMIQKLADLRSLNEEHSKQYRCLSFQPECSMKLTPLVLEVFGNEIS
Description: Antagonist activity at VDR LBD (unknown origin) using Alexa Fluor 647-labeled SRC2-3 as substrate incubated for 2 hrs in presence of calcitriol by fluorescence polarization assay. The conditions noted are these: filed as antagonist. The essentials:
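VDR-LBD (0.1 μM) with Alexa Fluor 647-labelled SRC2-3 (17.5 nM) and 10 nM 1,25(OH)2D3 in 25 mM PIPES, 50 mM NaCl, 0.01% NP-40, pH 6.75. Compounds were serially diluted 1:2 from 10 mM DMSO stocks and incubated 2 h. Polarization was read at 635/685 nm. Three independent experiments in quadruplicate; IC50 by variable-slope nonlinear regression.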
A general note: Fluorescence polarisation rises when a labelled molecule tumbles more slowly, as on binding a larger partner.

The target of data set [7] is T1, Vitamin D3 receptor (Homo sapiens). The experiment in a line: Antagonist activity at VDR LBD (unknown origin) transfected in HEK-293T cells assessed as inhibition of 1,25(OH)2D3-induced receptor transactivation incubated for 16 hrs by Bright-Glo luciferase assay. The class given is cell-based. The note with it: filed as antagonist. The essentials: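 HEK293T on matrigel, lipid-transfected with VDR-CMV plasmid and CYP24A1-luciferase reporter; after 16 h, replated at 15,000 cells/well, compound added 4 h later together with 10 nM 1,25(OH)2D3; 16 h at 37 °C, 5% CO2; luminescence read. At least two independent experiments in quadruplicate; nonlinear regression, variable slope.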

For data set [8] the target is unchanged. The experiment in a line: Antagonist activity at VDR in human 2008 cells assessed as suppression of RXR-alpha expression at 250 nM incubated for 18 hrs by western blot analysis relative to control. The class given is cell-based. The conditions noted are these: filed as antagonist. An outline of the steps:
(§3)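 2008 ovarian cancer cells exposed 250 nM, 18 h; immunoblot with loading control (GAPDH for RXR-α, α-tubulin for Importin-4); band densitometry normalized to loading control.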

The target is the same in data set [9]. The experiment in a line: Antagonist activity at VDR in human 2008 cells assessed as suppression of importin-4 expression at 250 nM incubated for 12 to 18 hrs by western blot analysis relative to control. The class given is cell-based. The note with it: filed as antagonist, time 12-18 hrs. The essentials: as §3
The test system of data set [10] is SK-OV-3. The experiment in a line: Cytotoxicity against human SK-OV-3 cells assessed as reduction in cell viability incubated for 24 hrs by MTS assay. The note with it: dose 0.25-1.25 µM, DDE = dose-dependent effect. The class given is functional, cell-based. An outline of the steps:
as §1

In data set [11] the test system is OVCAR-8. Description: Cytotoxicity against human OVCAR-8 cells assessed as reduction in cell viability incubated for 24 hrs by MTS assay. The class given is functional, cell-based. The conditions noted are these: dose 0.25-1.25 µM, DDE = dose-dependent effect. The essentials:
as §1

Data set [12] relates to 2008. The experiment in a line: Cytotoxicity against human 2008 cells assessed as reduction in cell viability incubated for 24 hrs by MTS assay. The conditions noted are these: dose 0.25-1.25 µM, DDE = dose-dependent effect. It is filed as functional, cell-based. The essentials:
as §1

Data set [13] deals with Caov-3 cell line. Description: Cytotoxicity against human Caov-3 cell line assessed as reduction in cell viability incubated for 24 hrs by MTS assay. It is filed as functional, cell-based. The conditions noted are these: dose 0.25-1.25 µM, DDE = dose-dependent effect. The essentials:
as §1

Data set [14] concerns 2008. Description: Induction of apoptosis in human 2008 cells assessed as cleaved PARP1 expression levels at 250 nM incubated for 18 hrs by western blot analysis (reference value: 4%). The class given is functional.
Data set [15] deals with Mus musculus. Description: Downregulation of VDR expression in tumor of NSG mouse xenografted with human SK-OV-3 cells at 10 mg/kg, ip by confocal microscopy based immunohistochemistry analysis. It is filed as functional, organism-based.
Data set [16] concerns D283 Med. The experiment in a line: Anti-tumor activity against human D283 Med cells xenografted in NSG mouse assessed as reduction in tumor volume at 10 mg/kg, ip measured on day 12. It is filed as functional, organism-based. The note with it: time 12.0 day. The essentials: (§4)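 NSG mice implanted subcutaneously with 1 million D283, PANC-1 or BXPC-3 cells in matrigel/DMEM 1:1; once palpable, 10 mg/kg IP M–F vs vehicle; volume (length × width2)[…], % change; endpoint 2000 mm3; tumors excised and weighed; unpaired t-test.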

The subject of data set [17] is D283 Med. The experiment in a line: Anti-tumor activity against human D283 Med cells xenografted in NSG mouse assessed as reduction in tumor size at 10 mg/kg, ip measured on day 12. It is filed as functional, organism-based. The note with it: time 12.0 day. An outline of the steps: as §4
Data set [18] relates to PANC-1. The experiment in a line: Anti-tumor activity against human PANC-1 cells xenografted in NSG mouse assessed as reduction in tumor growth at 10 mg/kg, ip measured on day 12. The class given is functional, organism-based. The conditions noted are these: time 12.0 day. An outline of the steps:
as §4

Data set [19] concerns BXPC-3. Description: Anti-tumor activity against human BXPC-3 cells xenografted in NSG mouse assessed as reduction in tumor growth at 10 mg/kg, ip measured on day 18. It is filed as functional, organism-based. The conditions noted are these: time 18.0 day. An outline of the steps:
as §4

Data set [20] relates to LA-N-5. The experiment in a line: Cytotoxicity against human LA-N-5 cells assessed as reduction in cell viability incubated for 48 hrs by MTS assay. It is filed as functional, cell-based. The note with it: dose 0.1-10 µM, DDE = dose-dependent effect. An outline of the steps: as §2
Data set [21] deals with SK-N-AS. Description: Cytotoxicity against human SK-N-AS cells assessed as reduction in cell viability incubated for 48 hrs by MTS assay. The class given is functional, cell-based. The conditions noted are these: dose 0.1-10 µM, DDE = dose-dependent effect. An outline of the steps: as §2

Consider `CC(C)CCC[C@@H](C)[C@H]1CC[C@@H]2[C@]1(C)CCC1[C@]23C=C[C@]2(C[C@@H](OC(=O)CBr)CC[C@]12C)n1c(=O)n(C)c(=O)n13` (stereo partly specified), for which the Activity result in [1] is “Dde”; in data set [2], “Non-Toxic”; in [4], “Non-Toxic”; in data set [5], “Dde”; in [6], 2.9 µM; in data set [7], 20.8 µM. For the same molecule, the Activity result in [10] was “Dde”; in data set [11], “Dde”; in data set [12], “Dde”; in data set [13], “Dde”; in data set [14] it was 22.8%; in data set [20] it was “Dde”. Besides, the Activity result in data set [21] was “Dde”. For the same molecule, the result in data set [3], in data set [16], in data set [17], in data set [18] and in [19] was Active. The values for the fold change (FC) in data set [8] and in data set [9] were 0.29 and 0.82, respectively. Further, the inhibition result in data set [15] was “Active”.
